Data taken from ChEMBL document CHEMBL1921722, “In vitro and in vivo evaluation of select kahalalide F analogs with antitumor and antifungal activities” (Bioorg Med Chem, 2011).
The source made the active and inactive calls. The calls are words filed in the database; no cut-off is given here.

Legend:
NCI/ADR-RES [1] = test: Cytotoxicity against human NCI/ADR-RES cells by sulforhodamine B assay; assay type: functional
Procedure, shortened: (§1)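 NCI Developmental Therapeutics Program 60-cell-line human tumor panel screen, run at NCI. A single-concentration pre-screen was followed by a five-concentration dose-response in 10-fold steps. GI50 is the concentration that reduces growth of treated cells to half that of untreated control cells. TGI is the concentration that completely halts growth.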

T47D = test: Cytotoxicity against human T47D cells by sulforhodamine B assay; assay type: functional; procedure, shortened: as §1
BT-549 [2] = test: Cytotoxicity against human BT549 cells by sulforhodamine B assay; assay type: functional
Procedure, shortened: (§2)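 Run at NCI in the DTP 60-cell-line human tumor panel by standard procedure. Compounds were first screened at a single concentration, then tested at five tenfold-spaced concentrations. GI50 is the concentration reducing treated-cell growth to half that of untreated controls; TGI is the concentration completely halting growth.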

Escherichia coli = test: Antimicrobial activity against Escherichia coli ATCC 35218 by CLSI method; assay type: functional, organism-based
HOP-92 = test: Cytotoxicity against human HOP92 cells assessed as cell growth at 80 uM by sulforhodamine B assay relative to control; assay type: functional; details: read-out: Activity
[3] = Acute toxicity in ip dosed athymic nude mouse assessed as mortality after 24 days; assay type: organism-based; details: in vivo
Procedure, shortened: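 Female athymic nude mice, non-tumored; single IP injection, one mouse per dose level, 400, 200 and 100 mg/kg first, then 50, 25 and 12.5 mg/kg. Dose volume 0.1 ml/10 g body weight. Body weight and survival monitored; animals sacrificed on >20% weight loss or other significant toxicity.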

IGROV-1 = test: Cytotoxicity against human IGROV1 cells assessed as cell growth at 80 uM by sulforhodamine B assay relative to control; assay type: functional; details: read-out: Activity
HCT-116 = test: Cytotoxicity against human HCT116 cells assessed as cell growth at 8 uM by sulforhodamine B assay relative to control; assay type: functional; details: read-out: Activity
SW-620 [4] = test: Cytotoxicity against human SW620 cells assessed as cell growth at 800 nM by sulforhodamine B assay relative to control; assay type: functional; details: read-out: Activity
TK-10 [5] = test: Cytotoxicity against human TK10 cells assessed as cell growth at 8 uM by sulforhodamine B assay relative to control; assay type: functional; details: read-out: Activity
HCC 2998 = test: Cytotoxicity against human HCC2998 cells assessed as cell growth at 8 uM by sulforhodamine B assay relative to control; assay type: functional; details: read-out: Activity
NCI-H460 = test: Cytotoxicity against human NCI-H460 cells assessed as cell growth at 80 uM by sulforhodamine B assay relative to control; assay type: functional; details: read-out: Activity
COLO 205 [6] = test: Cytotoxicity against human COLO205 cells assessed as cell growth at 8 nM by sulforhodamine B assay relative to control; assay type: functional; details: read-out: Activity; procedure, shortened: as §2
KM12 [7] = test: Cytotoxicity against human KM12 cells assessed as cell growth at 80 nM by sulforhodamine B assay relative to control; assay type: functional; details: read-out: Activity
HCT-15 = test: Cytotoxicity against human HCT15 cells assessed as cell growth at 8 uM by sulforhodamine B assay relative to control; assay type: functional; details: read-out: Activity
TK-10 [8] = test: Cytotoxicity against human TK10 cells by sulforhodamine B assay; assay type: functional; procedure, shortened: as §1
LOX IMVI = test: Cytotoxicity against human LOXIMVI cells assessed as cell growth at 8 uM by sulforhodamine B assay relative to control; assay type: functional; details: read-out: Activity
M14 = test: Cytotoxicity against human M14 cells assessed as cell growth at 80 nM by sulforhodamine B assay relative to control; assay type: functional; details: read-out: Activity
KM12 [9] = test: Cytotoxicity against human KM12 cells assessed as cell growth at 800 nM by sulforhodamine B assay relative to control; assay type: functional; details: read-out: Activity
SNB-75 = test: Cytotoxicity against human SNB75 cells assessed as cell growth at 800 nM by sulforhodamine B assay relative to control; assay type: functional; details: read-out: Activity
HOP-62 = test: Cytotoxicity against human HOP62 cells assessed as cell growth at 800 nM by sulforhodamine B assay relative to control; assay type: functional; details: read-out: Activity
COLO 205 [10] = test: Cytotoxicity against human COLO205 cells assessed as cell growth at 8 uM by sulforhodamine B assay relative to control; assay type: functional; details: read-out: Activity; procedure, shortened: as §2
PC-3 = test: Cytotoxicity against human PC3 cells assessed as cell growth at 8 uM by sulforhodamine B assay relative to control; assay type: functional; details: read-out: Activity
SN12C = test: Cytotoxicity against human SN12C cells by sulforhodamine B assay; assay type: functional; procedure, shortened: as §1
UACC-62 = test: Cytotoxicity against human UACC62 cells assessed as cell growth at 80 nM by sulforhodamine B assay relative to control; assay type: functional; details: read-out: Activity
BT-549 [11] = test: Cytotoxicity against human BT549 cells assessed as cell growth at 80 uM by sulforhodamine B assay relative to control; assay type: functional; details: read-out: Activity; procedure, shortened: as §2
Staphylococcus aureus = test: Antimicrobial activity against methicillin-resistant Staphylococcus aureus ATCC 43300 by CLSI method; assay type: functional, organism-based
BT-549 [12] = test: Cytotoxicity against human BT549 cells assessed as cell growth at 800 nM by sulforhodamine B assay relative to control; assay type: functional; details: read-out: Activity; procedure, shortened: as §2
NCI/ADR-RES [13] = test: Cytotoxicity against human NCI/ADR-RES cells assessed as cell growth at 80 nM by sulforhodamine B assay relative to control; assay type: functional; details: read-out: Activity
NCI-H322M = test: Cytotoxicity against human NCI-H322M cells by sulforhodamine B assay; assay type: functional; procedure, shortened: as §1
RXF 393 = test: Cytotoxicity against human RXF393 cells by sulforhodamine B assay; assay type: functional; procedure, shortened: as §1
ACHN = test: Cytotoxicity against human ACHN cells assessed as cell growth at 80 uM by sulforhodamine B assay relative to control; assay type: functional; details: read-out: Activity; procedure, shortened: as §2
SW-620 [14] = test: Cytotoxicity against human SW620 cells assessed as cell growth at 80 uM by sulforhodamine B assay relative to control; assay type: functional; details: read-out: Activity
MDA-MB-231 = test: Cytotoxicity against human MDA-MB-231 cells by sulforhodamine B assay; assay type: functional; procedure, shortened: as §1
A549 = test: Cytotoxicity against human A549 cells assessed as cell growth at 800 nM by sulforhodamine B assay relative to control; assay type: functional; details: read-out: Activity; procedure, shortened: as §2
U-251 = test: Cytotoxicity against human U251 cells assessed as cell growth at 800 nM by sulforhodamine B assay relative to control; assay type: functional; details: read-out: Activity
SK-MEL-5 = test: Cytotoxicity against human SK-MEL-5 cells by sulforhodamine B assay; assay type: functional; procedure, shortened: as §1
SNB-19 = test: Cytotoxicity against human SNB19 cells assessed as cell growth at 800 nM by sulforhodamine B assay relative to control; assay type: functional; details: read-out: Activity
OVCAR-4 = test: Cytotoxicity against human OVCAR4 cells assessed as cell growth at 800 nM by sulforhodamine B assay relative to control; assay type: functional; details: read-out: Activity
MCF7 = test: Cytotoxicity against human MCF7 cells assessed as cell growth at 8 nM by sulforhodamine B assay relative to control; assay type: functional; details: read-out: Activity

## C/C=C1\NC(=O)[C@H](Cc2ccccc2)NC(=O)[C@@H](C(C)C)NC(=O)[C@@H]([C@@H](C)CC)NC(=O)[C@H](NC(=O)[C@H](NC(=O)[C@H](CCCNCc2ccc(N3CCOCC3)cc2)NC(=O)[C@H]2CCCN2C(=O)[C@H](NC(=O)[C@@H](NC(=O)[C@@H](NC(=O)[C@H](NC(=O)CCCC(C)C)C(C)C)[C@@H](C)O)C(C)C)C(C)C)[C@@H](C)CC)[C@@H](C)OC(=O)[C@H](C(C)C)NC1=O
NCI/ADR-RES [1]
  GI50: 1.41 µM
  LC50: 21.4 µM
NCI/ADR-RES [1]; read-out: pTGI (converted)
  TGI: 3.47 µM
T47D; read-out: GI50
  GI50: 0.167 µM
T47D; read-out: TGI
  TGI: 0.466 µM
T47D; read-out: pGI50 (converted)
  GI50: 0.166 µM
T47D; read-out: pTGI (converted)
  TGI: 0.468 µM
BT-549 [2]
  GI50: 1.35 µM
BT-549 [2]; read-out: pTGI (converted)
  TGI: 2.82 µM
Escherichia coli
  Activity: inactive
HOP-92
  growth at 80 µM: -62%
[3]
  MTD at 576 h: 12.5 mg/kg
IGROV-1
  growth at 80 µM: -30%
HCT-116
  growth at 8 µM: -66%
SW-620 [4]
  growth at 0.8 µM: 75%
TK-10 [5]
  growth at 8 µM: -77%
HCC 2998
  growth at 8 µM: -81%
NCI-H460
  growth at 80 µM: 2%
COLO 205 [6]
  growth at 0.008 µM: 103%
KM12 [7]
  growth at 0.08 µM: 99%
HCT-15
  growth at 8 µM: -82%
TK-10 [8]
  GI50: 1.48 µM
  LC50: 5.37 µM
TK-10 [8]; read-out: pTGI (converted)
  TGI: 2.82 µM
LOX IMVI
  growth at 8 µM: 20%
M14
  growth at 0.08 µM: 97%
KM12 [9]
  growth at 0.8 µM: -15%
SNB-75
  growth at 0.8 µM: 54%
HOP-62
  growth at 0.8 µM: 95%
COLO 205 [10]
  growth at 8 µM: -73%
PC-3
  growth at 8 µM: -91%
SN12C
  GI50: 1.41 µM
  LC50: > 75.9 µM
SN12C; read-out: pTGI (converted)
  TGI: 3.31 µM
UACC-62
  growth at 0.08 µM: 103%
BT-549 [11]
  growth at 80 µM: -49%
Staphylococcus aureus
  Activity: inactive
BT-549 [12]
  growth at 0.8 µM: 89%
NCI/ADR-RES [13]
  growth at 0.08 µM: 82%
NCI-H322M; read-out: GI50
  GI50: 0.133 µM
NCI-H322M; read-out: TGI
  TGI: 0.264 µM
NCI-H322M; read-out: pGI50 (converted)
  GI50: 0.132 µM
NCI-H322M; read-out: pTGI (converted)
  TGI: 0.263 µM
RXF 393
  GI50: 1.58 µM
  LC50: > 75.9 µM
RXF 393; read-out: pTGI (converted)
  TGI: 3.55 µM
ACHN
  growth at 80 µM: -76%
SW-620 [14]
  growth at 80 µM: -13%
MDA-MB-231
  GI50: 2.63 µM
  LC50: > 75.9 µM
MDA-MB-231; read-out: pTGI (converted)
  TGI: 15.5 µM
A549
  growth at 0.8 µM: -40%
U-251
  growth at 0.8 µM: 72%
SK-MEL-5
  GI50: 1.23 µM
  LC50: 4.07 µM
SK-MEL-5; read-out: pTGI (converted)
  TGI: 2.24 µM
SNB-19
  growth at 0.8 µM: 90%
OVCAR-4
  growth at 0.8 µM: 79%
MCF7
  growth at 0.008 µM: 102%
